Series [1] is described as follows: Inhibition of soybean 15-lipoxygenase. The arrangement: species or system Glycine max. The essentials: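 Soybean 15-lipoxygenase with linoleic acid substrate (final 134 µM) in 0.1 M borate buffer pH 9 at 20 ± 1 °C. Absorbance read at 234 nm for 60 s after enzyme addition. Inhibitor plus linoleic acid served as blank. At least six controls and three tubes per inhibitor solution. Enzyme kept on ice, with controls run at intervals. IC50 from linear interpolation around 50% activity.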

Series [2] can be described thus: Partition coefficient, log P of the compound. The series is classed as physicochemical. The conditions noted are these: octanol/water.

In series [1], `C=CCc1ccc(OC(=O)c2cccc(Cl)c2)c(OC)c1` gave an IC50 of 5.2 µM. Also, the logP in series [2] was found to be 2.79. In the same order, the values of `C=CCc1ccc(OC(=O)c2cccc(OC)c2)c(OC)c1` are 23 µM and 1.86.

For `C=CCc1ccc(OC(=O)c2cccc(F)c2)c(OC)c1`, in series [1], it took 2.1 µM to reach half-maximal inhibition (IC50). Moreover, in series [2], the logP stood at 2.7. For `C=CCc1ccc(OC(=O)c2ccc(F)cc2)c(OC)c1` the same measures were 7.2 µM and 2.7. Compound `C=CCc1ccc(OC(=O)C2CCCCC2)c(OC)c1` gave an IC50 in series [1] of 2.2 µM. In addition, the logP in series [2] was found to be 3.52.

In series [1], `C=CCc1ccc(OC(=O)c2ccc(OC)cc2)c(OC)c1` showed an IC50 of 19 µM. Further, the logP in series [2] came out at 1.86. In series [1], `C=CCc1ccc(OC(=O)c2ccccc2C)c(OC)c1` yielded an IC50 of 77.2 µM. For the same compound, the logP in series [2] was 2.87.

In the case of `C=CCc1ccc(OC(=O)c2cccnc2)c(OC)c1`, the IC50 in series [1] was determined as 1.7 µM. The log partition coefficient (logP) in series [2] came out at 0.86.

In series [1], `C=CCc1ccc(OC(=O)c2cccc(C)c2)c(OC)c1` registered an IC50 of 11.4 µM. In series [2], this compound yielded a log partition coefficient (logP) of 2.87. For `C=CCc1ccc(OC(=O)c2ccc(Cl)cc2)c(OC)c1` the same measures were 134 µM and 2.79. For `C=CCc1ccc(OC(=O)c2ccccn2)c(OC)c1` the same measures were 33.3 µM and 0.86.

Compound `C=CCc1ccc(OC(=O)C23CC4CC(CC(C4)C2)C3)c(OC)c1` gave an IC50 in series [1] of 0.017 µM. The logP in series [2] was 4.82. In the same order, the values of `C=CCc1ccc(OC(=O)c2ccncc2)c(OC)c1` are 2.3 µM and 0.86. In turn, `C=CCc1ccc(OC(=O)c2ccc(C)cc2)c(OC)c1` registered an IC50 in series [1] of 14.6 µM. Moreover, in series [2], the logP worked out at 2.87. In the same order, the values of `C=CCc1ccc(OC(=O)c2ccccc2Cl)c(OC)c1` are 168 µM and 2.79.

Regarding `C=CCc1ccc(OC(=O)c2ccccc2F)c(OC)c1`, in series [1], inhibition was half-maximal at 6.7 µM (IC50). The same compound gave a logP in series [2] of 2.7. `C=CCc1ccc(O)c(OC)c1` [EUGENOL] registered an IC50 in series [1] of 34.6 µM. This counts as double-digit micromolar.

On to `C=CCc1ccc(OC(=O)c2ccccc2)c(OC)c1` [EUGENYL BENZOAT], for which, in series [1], the midpoint of inhibition, the IC50, lay at 4.4 µM. This compound came in with a logP in series [2] of 2.25.

The IC50 is the concentration needed to halve the response being measured. The logP is the decadic logarithm of the partition coefficient of the neutral form, usually between octanol and water.

(Values after ChEMBL document CHEMBL1143966, “Design and synthesis of eugenol derivatives, as potent 15-lipoxygenase inhibitors” (Bioorg Med Chem, 2008).)
